Test results reported in PMC6392825 (ChemistryOpen, 2019).
Values after ≈ are worked out from the molar mass of the structure shown.

Tests used:
HepG2 [1] = assay: Cell growth inhibition, protein content; type: cell-based; conditions: Homo sapiens, HepG2, 72 h, read-out: IC50 SRB
How it was run: (§1)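 Cell lines from ATCC, grown in DMEM+glutamax with 1% NEAA, 1% P/S and 10% FBS at 37 °C, 10% CO2. Seeded at 20000 cells/well for 24 h, then exposed to test compound (25 mM DMSO stock) for three days. Fixed with cold TCA for 1 h at 4 °C, stained 30 min with 0.4% SRB in 1% acetic acid, dissolved in 10 mM Tris, A490. Triplicate; IC50 given as mean ± SD combined with MTT data (n ≥ 3).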

Caco‐2 [2] = assay: Cell growth inhibition, protein content; type: cell-based; conditions: Homo sapiens, Caco-2, 72 h, read-out: IC50 SRB
How it was run: as §1

[3] = tested on: HepG2, HT‐29, Caco‐2 and EA.hy926; assay: Antiproliferative activity, MTT and SRB assays taken together; type: cell-based
HT‐29 [4] = assay: Cytotoxicity, mitochondrial activity; type: cell-based; conditions: Homo sapiens, HT-29, 72 h, read-out: IC50 MTT
How it was run: (§2)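 Seeded at 20000 cells/well in DMEM and grown 24 h at 37 °C, 10% CO2. Medium was then replaced with serum-free medium holding test compound (25 mM DMSO stock) at various concentrations for 72 h, in triplicate; doxorubicin was the positive control. MTT (5 mg/mL stock in PBS) added for 2 h, formazan dissolved in DMSO, A570. IC50 derived from % surviving cells, reported as mean ± SD combined with SRB data.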

Caco‐2 [5] = assay: Cytotoxicity, mitochondrial activity; type: cell-based; conditions: Homo sapiens, Caco-2, 72 h, read-out: IC50 MTT
How it was run: as §2

EA.hy926 [6] = assay: Cell growth inhibition, protein content; type: cell-based; conditions: Homo sapiens, EA.hy 926, 72 h, read-out: IC50 SRB
How it was run: as §1

Caco‐2 [7] = assay: Intracellular ROS assay; type: cell-based; conditions: for activity at 1 µM / activity at 10 µM: Homo sapiens, Caco-2, read-out: Intracellular ROS, percentage compared to the untreated control cells (ROS/SRB)
How it was run: (§3)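 Cells seeded at 20000/well and grown 24 h at 37 °C, 10% CO2, then treated with test compound at 10 and 1 μM in serum-free medium. NAC and doxorubicin served as controls. After a PBS wash, cells were loaded with 20 μM DCFH-DA for 30 min, washed, and held 1 h in phenol red-free DMEM. Fluorescence read at ex 485/em 535 nm and normalized to SRB in the same well. Reported as % of untreated control, n ≥ 3, two-tailed t-test with unequal variances.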

HepG2 [8] = assay: Intracellular ROS assay; type: cell-based; conditions: for change of intracellular ROS in words: HepG2, vs untreated control, 10 and 1 μM; for activity at 1 µM / activity at 10 µM: Homo sapiens, HepG2, read-out: Intracellular ROS, percentage compared to the untreated control cells (ROS/SRB)
How it was run: as §3

EA.hy926 [9] = assay: Cytotoxicity, mitochondrial activity; type: cell-based; conditions: Homo sapiens, EA.hy 926, 72 h, read-out: IC50 MTT
How it was run: as §2

[10] = Chemical antioxidant capacity, FRAP assay
HT‐29 [11] = assay: Intracellular ROS assay; type: cell-based; conditions: for activity at 1 µM / activity at 10 µM: Homo sapiens, HT-29, read-out: Intracellular ROS, percentage compared to the untreated control cells (ROS/SRB); for change of intracellular ROS in words: HT‐29, vs untreated control, 10 and 1 μM
How it was run: as §3

HepG2 [12] = assay: Cytotoxicity, mitochondrial activity; type: cell-based; conditions: Homo sapiens, HepG2, 72 h, read-out: IC50 MTT
How it was run: as §2

HT‐29 [13] = assay: Cell growth inhibition, protein content; type: cell-based; conditions: Homo sapiens, HT-29, 72 h, read-out: IC50 SRB
How it was run: as §1

EA.hy926 [14] = assay: Intracellular ROS assay; type: cell-based; conditions: for activity at 1 µM / activity at 10 µM: Homo sapiens, EA.hy 926, read-out: Intracellular ROS, percentage compared to the untreated control cells (ROS/SRB); for change of intracellular ROS in words: EA.hy926, vs untreated control, 10 and 1 μM
How it was run: as §3

[15] = Water solubility, shake flask method, 0.1 M phosphate buffer pH 6.8; type: physicochemical; conditions: 37 °C, pH 6.8, aqueous buffer, thermodynamic from solid
CHO‐K1 = assay: Intracellular ROS assay; type: cell-based, Chinese hamster; conditions: CHO‐K1, vs untreated control, 10 and 1 μM
How it was run: as §3

IC50 (HepG2 [1])	IC50 (Caco‐2 [2])	solubility at 90 min [15]	solubility at 24 h [15]	SMILES	IC50 (HT‐29 [4])	IC50 (Caco‐2 [5])	IC50 (EA.hy926 [6])	activity at 1 µM (Caco‐2 [7])	activity at 10 µM (Caco‐2 [7])	change of intracellular ROS in words (HepG2 [8])	activity at 10 µM (HepG2 [8])	IC50 (EA.hy926 [9])	FRAP (Trolox equivalent per μM) [10]	FRAP (curcumin equivalent per μM) [10]	activity at 1 µM (HT‐29 [11])	activity at 10 µM (HT‐29 [11])	IC50 (HepG2 [12])	IC50 (HT‐29 [13])	activity at 1 µM (EA.hy926 [14])	activity at 10 µM (EA.hy926 [14])	other results
9.8 ± 0.6 µM	12 ± 0.7 µM	9 ± 0.6 µM (≈ 2.91 µg/mL)	12.8 ± 1.1 µM (≈ 4.14 µg/mL)	COc1cc(/C=C/C(=O)/C=C(O)/C=C/c2ccncc2)ccc1O [3 c, (1E,4Z,6E)‐5‐Hydroxy‐1‐(4‐hydroxy‐3‐methoxyphenyl)‐7‐(pyridin‐4‐yl)hepta‐1,4,6‐triene‐3‐one]	4.9 ± 0.3 µM	7.1 ± 0.4 µM	3.7 ± 0.2 µM	89.8 ± 3.6%	99.7 ± 1%	significantly increased ROS production	128 ± 4.4%	6.1 ± 0.1 µM	0.56 Trolox equivalent per μM	0.54 curcumin equivalent per μM	93.4 ± 6.4%	99.8 ± 11.4%	3.2 ± 0.8 µM	48.8 ± 1.8 µM	100 ± 6.9%	95.7 ± 3.5%	antiproliferative activity / cell growth inhibition in words [3]: comparable activity to the commercial doxorubicin drug; activity at 1 µM (HepG2 [8]): 104 ± 13.1%; antioxidant activity in words, FRAP [10]: comparable to ascorbic acid
54.6 ± 0.3 µM	46.5 ± 0.5 µM	16.8 ± 1.6 µM (≈ 5.37 µg/mL)	12.8 ± 1.4 µM (≈ 4.09 µg/mL)	COc1cc(/C=C/c2cc(/C=C/c3ccncc3)[nH]n2)ccc1O [4 b, 2‐Methoxy‐4‐{(E)‐2‐[5‐((E)‐2‐(pyridin‐4‐yl)vinyl)‐1H‐pyrazol‐3‐yl]vinyl}phenol]	49 ± 0.7 µM	39.3 ± 1.2 µM	51.8 ± 0.3 µM	106 ± 4.6%	94.3 ± 6.7%	significantly increased ROS production	123 ± 11.4%	35.7 ± 0.1 µM	0.43 Trolox equivalent per μM	0.42 curcumin equivalent per μM	111 ± 16.2%	114 ± 12.3%	56.7 ± 0.5 µM	47.4 ± 0.2 µM	86.9 ± 1.6%	80.6 ± 6.8%	change of intracellular ROS in words (CHO‐K1): significantly increased ROS; activity at 1 µM (HepG2 [8]): 135 ± 14.1%; change of intracellular ROS in words (EA.hy926 [14]): decreased intracellular ROS
7.1 ± 0.2 µM	15.9 ± 2 µM	20.9 ± 1.7 µM (≈ 6.51 µg/mL)	18.3 ± 0.4 µM (≈ 5.7 µg/mL)	COc1cc(/C=C/C(=O)/C=C(O)/C=C/c2ccc[nH]2)ccc1O [3 f, (1E,4Z,6E)‐5‐Hydroxy‐1‐(4‐hydroxy‐3‐methoxyphenyl)‐7‐(1H‐pyrrol‐2‐yl)hepta‐1,4,6‐trien‐3‐one]	33.9 ± 0.4 µM	17.1 ± 0.4 µM	33.8 ± 1.4 µM	125 ± 3.5%	147 ± 12%	significantly increased ROS production	216 ± 13.7%	45.6 ± 0.9 µM	0.56 Trolox equivalent per μM	0.54 curcumin equivalent per μM	117 ± 10.5%	109 ± 2.6%	31.7 ± 0.6 µM	36.1 ± 2.3 µM	125 ± 9.7%	132 ± 12.7%	change of intracellular ROS in words (CHO‐K1): significantly increased ROS; activity at 1 µM (HepG2 [8]): 98.9 ± 2.9%; antioxidant activity in words, FRAP [10]: comparable to ascorbic acid; change of intracellular ROS in words (HT‐29 [11]): higher ROS signal
28.3 ± 4.7 µM	60.3 ± 3.5 µM	6.4 ± 0.2 µM (≈ 2.36 µg/mL)	7 ± 0.2 µM (≈ 2.59 µg/mL)	COc1cc(/C=C/c2cc(/C=C/c3cccc4cnccc34)[nH]n2)ccc1O [4 c, 2‐Methoxy‐4‐{(E)‐2‐[5‐((E)‐2‐(isoquinolin‐5‐yl)vinyl)‐1H‐pyrazol‐3‐yl]vinyl}phenol]	37.7 ± 1.3 µM	58.7 ± 2 µM	> 75 µM	108 ± 18.6%	102 ± 17.3%	significantly decreased ROS signal	88 ± 10.6%	38.8 ± 0.4 µM	0.15 Trolox equivalent per μM	0.14 curcumin equivalent per μM	94.4 ± 3.4%	86.4 ± 8.2%	6.7 ± 0.4 µM	> 75 µM	89.9 ± 2.5%	99.2 ± 5%	antiproliferative activity / cell growth inhibition in words [3]: comparable activity to the commercial doxorubicin drug; activity at 1 µM (HepG2 [8]): 74.7 ± 2.9%
49.5 ± 2.1 µM	21.1 ± 0.3 µM	13.7 ± 0.5 µM (≈ 4.35 µg/mL)	11.7 ± 2.3 µM (≈ 3.71 µg/mL)	C(=C\c1c[nH]c2ccccc12)/c1cc(/C=C/c2cccs2)[nH]n1 [4 d, 3‐{(E)‐2‐[5‐((E)‐2‐(thiophen‐2‐yl)vinyl)‐1H‐pyrazol‐3‐yl]vinyl}‐1H‐indole]	4.2 ± 0.4 µM	19.6 ± 4 µM	9.5 ± 0.4 µM	458 ± 97.5%	382 ± 62.6%	significantly increased ROS production	985 ± 78.2%	6 ± 0.9 µM	0.33 Trolox equivalent per μM	0.32 curcumin equivalent per μM	463 ± 42.7%	384 ± 47.5%	34.9 ± 0.8 µM	9.7 ± 0.5 µM	483.9 ± 1.4%	402 ± 23.4%	change of intracellular ROS in words (Caco‐2 [7]; Caco‐2, vs untreated control, 10 and 1 μM): significantly increased ROS production; change of intracellular ROS in words (CHO‐K1): significantly increased ROS; change of intracellular ROS in words (HT‐29 [11]): higher ROS signal; change of intracellular ROS in words (EA.hy926 [14]): significantly increased ROS production
